The record followed here is ChEMBL document CHEMBL3272013, “Synthesis and biological evaluation of substituted 2,2'-oxybis(propionic acid) derivatives and related compounds” (1976).

Common to all, as to type: functional
Test [1] concerns Rattus norvegicus. The experiment in a line: Hypolipidemic activity in albino Wistar Royal Hart rat assessed as change in plasma cholesterol level at 120 mg/kg, po for 3 days. Put shortly: (§1)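 Male albino Wistar Royal Hart rats (160–180 g) were kept 7 days on drug-free ground Purina Lab Chow, then grouped six per group. Compound was given orally, once daily, for 3 or 6 days. Controls received no compound. Rats were anesthetized with sodium hexobarbital and bled from the carotid artery. Serum (1.0 ml) went into 9.0 ml 2-propanol with zeolite-copper hydroxide/Lloyd reagent, shaken 1 h. Cholesterol and triglyceride were autoanalyzed on the same sample. Change is given as % of control.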

Test [2] has as its system Rattus norvegicus. The test can be described thus: Hypolipidemic activity in albino Wistar Royal Hart rat assessed as change in plasma triglyceride level at 120 mg/kg, po for 3 days. In short, it runs like this: as §1
Test [3] relates to Rattus norvegicus. The experiment in a line: Hypolipidemic activity in albino Wistar Royal Hart rat assessed as change in plasma cholesterol level at 60 mg/kg, po for 6 days. Put shortly:
as §1

Test [4] concerns Rattus norvegicus. The experiment in a line: Hypolipidemic activity in albino Wistar Royal Hart rat assessed as change in plasma triglyceride level at 60 mg/kg, po for 3 days. In short, it runs like this:
as §1

The test system of test [5] is Rattus norvegicus. The test can be described thus: Hypolipidemic activity in albino Wistar Royal Hart rat assessed as change in plasma cholesterol level at 250 mg/kg, po for 6 days. Put shortly: as §1
For test [6], the system named is Rattus norvegicus. The experiment in a line: Hypolipidemic activity in albino Wistar Royal Hart rat assessed as change in plasma triglyceride level at 250 mg/kg, po for 6 days. In short, it runs like this:
as §1

The test system of test [7] is Rattus norvegicus. The experiment in a line: Hypolipidemic activity in albino Wistar Royal Hart rat assessed as change in plasma triglyceride level at 60 mg/kg, po for 6 days. In short, it runs like this: as §1
Test [8] relates to Rattus norvegicus. The experiment in a line: Hypolipidemic activity in albino Wistar Royal Hart rat assessed as change in plasma cholesterol level at 120 mg/kg, po for 6 days. In short, it runs like this: as §1
Test [9] deals with Rattus norvegicus. The experiment in a line: Hypolipidemic activity in albino Wistar Royal Hart rat assessed as change in plasma cholesterol level at 60 mg/kg, po for 3 days. Conditions: in the assay text read “for 6 days” for “for 3 days”. Put shortly: as §1
Test [10] concerns Rattus norvegicus. The experiment in a line: Hypolipidemic activity in albino Wistar Royal Hart rat assessed as change in plasma triglyceride level at 120 mg/kg, po for 6 days. In short, it runs like this: as §1
Test [11] has as its system Rattus norvegicus. The test can be described thus: Hypolipidemic activity in albino Wistar Royal Hart rat assessed as change in plasma cholesterol level at 250 mg/kg, po for 3 days. In short, it runs like this: as §1
Test [12] concerns Rattus norvegicus. The test can be described thus: Hypolipidemic activity in albino Wistar Royal Hart rat assessed as change in plasma triglyceride level at 250 mg/kg, po for 3 days. In short, it runs like this: as §1
Test [13] has as its system Rattus norvegicus. The experiment in a line: Hypolipidemic activity in albino Wistar Royal Hart rat assessed as change in plasma cholesterol level at 300 mg/kg, po for 6 days. Put shortly:
as §1

For test [14], the system named is Rattus norvegicus. The experiment in a line: Hypolipidemic activity in albino Wistar Royal Hart rat assessed as change in plasma triglyceride level at 300 mg/kg, po for 6 days. In short, it runs like this:
as §1

Test [15] deals with Rattus norvegicus. The experiment in a line: Hypolipidemic activity in albino Wistar Royal Hart rat assessed as change in plasma cholesterol level at 30 mg/kg, po for 6 days. In short, it runs like this: as §1
Test [16] relates to Rattus norvegicus. The test can be described thus: Hypolipidemic activity in albino Wistar Royal Hart rat assessed as change in plasma triglyceride level at 30 mg/kg, po for 6 days. Put shortly: as §1
The mark [17] stands for this setting: in the assay text read “for 3 days” for “for 6 days”.

Values joined by “and” are separate entries in the source; they are usually repeats but may differ in a detail not shown here. Equal values may be shown once.

For `CC1(C)OC(C)(C)C(=O)N(Cc2ccccc2)C1=O`, the figures for the Activity in [1] and in [2] were 35% and 51%, respectively.
Regarding `CC(C)(OC(C)(C)C(=O)O)C(=O)O`, the Activity in [1] was 4%; in test [2], -32%.
Taken in the same sequence, the figures for `COC(=O)C(C)(C)OC(C)(C(=O)OC)c1ccccc1` (centres undefined) were 0% and -3%.
Consider `CC(C)(OC(C(=O)O)(c1ccccc1)c1ccccc1)C(=O)O`, for which the figures for the Activity in test [1] and in test [2] were -11% and 8%, respectively.
The like results for `COC(=O)C(C)(C)OC(C)(C(=O)OC)c1ccc(Cl)cc1` (centres undefined) were, in that order, 29% and 9%.
In the case of `CC(C)(OC(C(=O)O)(c1ccccc1)c1ccc(Cl)cc1)C(=O)O` (centres undefined), the Activity is given as 6% in [1] and 33% in test [2].
Take `COC(=O)C(C)(C)OC1(C(=O)OC)CCCCC1`: the Activity is -8% in [1] and 8% in [2].
The like results for `CC(OC1(C(=O)O)CCCCC1)(C(=O)O)c1ccccc1` (centres undefined) were, in that order, 28% and -2%.
The like results for `CC(C)(O)C#CC(C)(O)c1ccc(Cl)cc1` (centres undefined) were, in that order, 11% and 6%.
With `CC(C)(O)C#CC(O)(c1ccccc1)c1ccc(Cl)cc1` (centres undefined), the results for the Activity in test [1] and in test [2] were 48% and 3%, respectively.
In the case of `CC(C)(O)C#CC(O)(c1ccncc1)c1ccc(Cl)cc1` (centres undefined), the values for the Activity in test [1] and in [2] were 30% and 34%, respectively.
Taken in the same sequence, the figures for `CN1CCC(O)(C#CC(C)(C)O)CC1` were 20% and 86%.
As for `CN1CCC(O)(C#CC2(O)CCN(C)CC2)CC1`, the Activity in test [1] is 19%; in test [2], 43%.
The like results for `CC1(C)OC(c2ccccc2)(c2ccccc2)/C(=N\O)C1=O` were, in that order, -6% and -19%.
Taken in the same sequence, the figures for `CC1(C)OC(c2ccccc2)(c2ccc(Cl)cc2)/C(=N\O)C1=O` (centres undefined) were -6% and -29%.
Take `CC1(C)CN(Cc2ccccc2)CC(C)(C)O1`: the Activity in [1] is on record as -14%; in [2], 9%.
`CC1(C)OC(C)(C)C(=O)N(Cc2ccc(Cl)cc2)C1=O`: the Activity is recorded as -3% in test [1] and 50% in [2].
Taken in the same sequence, the figures for `CC1(C)CN(Cc2ccc(Cl)cc2)CC(C)(C)O1` were -3% and -10%.
As to `CC1(C)OC(c2ccccc2)(c2ccccc2)C(=O)N(c2ccccc2)C1=O`, the Activity in test [1] is recorded as -6%; in [2], 8%.
Turning to `CC1(C)OC(c2ccccc2)(c2ccccc2)C(=O)N(Cc2ccccc2)C1=O`, the Activity was -9% in [3] (setting [17]) and -7% in test [4].
In the case of `CC1(C)CN(Cc2ccccc2)CC(c2ccccc2)(c2ccccc2)O1.Cl`, the figures for the Activity in test [1] and in [2] were 0% and -15%, respectively.
Consider `CC1(C)OC(c2ccccc2)(c2ccccc2)C(=O)N(Cc2ccc(Cl)cc2)C1=O`, for which the results for the Activity in [1] and in test [2] were -9% and -16%, respectively.
Taken in the same sequence, the figures for `CC1(C)CN(Cc2ccc(Cl)cc2)CC(c2ccccc2)(c2ccccc2)O1` were 12% and -45%.
`CC1(C)OC(c2ccccc2)(c2ccc(Cl)cc2)C(=O)N(Cc2ccccc2)C1=O` (centres undefined): the Activity in test [5] is on record as -7%; in test [6], -4%.
Regarding `CC(C)(CNCc1ccc(Cl)cc1)OC(C)(C)CNCc1ccc(Cl)cc1.Cl`, the Activity in test [7] was -9%; in [5], -7%; in test [8], -15%; in [9], -25%; in test [6] it was -77%; in [10] it was -64%.
Consider `CN1CCC(O)(/C=C\C(C)(C)O)CC1.Cl`, for which the Activity is listed as -4% in [1] and -10% in test [2].
Regarding `CN1CCC(O)(/C=C\C2(O)CCN(C)CC2)CC1`, the Activity is listed as -17% in [11] and -28% in test [12].
Turning to `O=C(c1ccccc1)N1CCC(O)(/C=C\C2(O)CCN(C(=O)c3ccccc3)CC2)CC1`, the Activity was -3% in test [1] and 27% in test [2].
Taken in the same sequence, the figures for `CC(=O)N1CCC(O)(/C=C\C(C)(C)O)CC1` were 21% and 92%.
Taken in the same sequence, the figures for `OC1(CCC(O)(c2ccccc2)c2ccccc2)CCCCC1` were -5% and 74%.
With `CN1CCC(O)(CCC2(O)CCN(C)CC2)CC1`, the Activity in [1] is -4%; in test [2], 29%.
As to `CC(=O)N1CCC(O)(CCC(C)(C)O)CC1`, the Activity in test [1] was -7%; in [2] it was -22%.
On to `CC1(C)C=CC(C)(c2ccccc2)O1` (centres undefined), for which the values for the Activity in [1] and in [2] were -7% and 27%, respectively.
In the case of `CC1(C)C=CC(c2ccccc2)(c2ccc(Cl)cc2)O1` (centres undefined), the figures for the Activity in [3] (setting [17]) and in test [4] were -11% and -17%, respectively.
For `CC1(C)C=CC(c2ccncc2)(c2ccc(Cl)cc2)O1` (centres undefined), the Activity in test [1] was 32%; in test [2], -65%.
`CC(=O)N1CCC2(CC1)CCC(C)(C)O2`: the Activity in test [5] is listed as -11%; in test [6], -39%.
Taken in the same sequence, the figures for `CC1(C)OC(C)(c2ccccc2)C2OC21` (centres undefined) were -11% and -6%.
As to `CC1(C)OC(c2ccncc2)(c2ccc(Cl)cc2)C2OC21` (centres undefined), in test [3] (60 mg/kg), the Activity was -8% and -6%.
Take `CC1(C)OC(c2ccccc2)(c2ccc(Cl)cc2)C2OC21` (centres undefined): in test [1] (120 mg/kg), the Activity was -11% and -12%.
In the case of `CCOC(=O)C(C)(C)Oc1ccc(Cl)cc1` [CLOFIBRATE], the values for the Activity in test [13] and in test [14] were -34% and -49%, respectively.
As to `CN1CCC(OC(=O)C(Oc2ccc(Cl)cc2)Oc2ccc(Cl)cc2)CC1` [LIFIBRATE], the Activity in test [15] was -30%; in test [16], -50%.
